Results from ChEMBL document CHEMBL5252510, “A Novel Potent Oral Series of VEGFR2 Inhibitors Abrogate Tumor Growth by Inhibiting Angiogenesis” (J Med Chem, 2016).

Columns and labels:
[1] = Toxicity in C57BL/6jNpa mouse harbouring mouse B16-BL6 cells assessed as effect on body weight at 3 mg/kg, po qd administered started on day 7 post implantation measured after 21 days; format: organism-based; settings: in vivo, 504 h, time 7-21 day
Procedure, shortened: (§1)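 B16/BL6 melanoma cells (50000) injected intradermally into dorsal pinna of both ears of female mice (18–20 g). Randomized on day 7 into groups of 5-6 by primary tumor size, then dosed orally once daily for 14 days in PEG300 or PEG200. Sacrificed day 21; blood analysed directly for platelets, red and white cell counts, hematocrit. Body and spleen weight recorded versus healthy naive mouse.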

BaF3 [2] = experiment: Antiproliferative activity against mouse BaF3 cells expressing Tel-FGFR3 assessed as cell growth inhibition measured after 72 hrs by Alamar Blue assay; settings: BaF3, 72 h
[3] = Toxicity in VEGF-induced FVB mouse model at 0.3 to 3 mg/kg, po qd treated for 4 to 6 hrs prior to chamber implantation and continuing for 4 days measured after 24 hrs post last dose; format: organism-based; settings: in vivo, 120 h, dose 0.3-3 mg/kg, time 5 day
Procedure, shortened: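 Female FVB mice (18–20 g), groups of 6. Porous chambers with VEGF (2 μg/mL) in 0.5 mL 0.8 % agar with heparin (20 U/mL) implanted subcutaneously in flank. Oral dosing once daily in 100 % PEG200 (5 mL/kg), starting 4-6 h before implantation, for 4 days; chambers removed 24 h after last dose. Animals observed for signs of toxicity.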

BaF3 [4] = experiment: Antiproliferative activity against mouse BaF3 cells expressing ERBB2 V659E mutant assessed as cell growth inhibition measured after 72 hrs by Alamar Blue assay; settings: BaF3, 72 h
[5] = Toxicity in C57BL/6jNpa mouse harbouring mouse B16-BL6 cells assessed as drug tolerability at 3 mg/kg, po qd administered started on day 7 post implantation measured after 21 days; format: organism-based; settings: in vivo, 504 h, time 7-21 day
Procedure, shortened: (§2)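 Female C57BL/6JNpa mice received 50000 B16/BL6 cells intradermally in both ear pinnae. Randomized on day 7 into groups of 5–6, then dosed 3 mg/kg p.o. daily in PEG200/PEG300 for 14 days. Behavior and well-being were observed. On day 21, blood was analysed for platelet, red and white cell counts and hematocrit.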

HUVEC [6] = experiment: Antiproliferative activity against VEGF-stimulated HUVEC cells assessed as cell growth inhibition measured after 24 hrs by BrdUrd incorporation based spectrophotometric analysis; settings: Homo sapiens
[7] = Toxicity in C57BL/6jNpa mouse harbouring mouse B16-BL6 cells assessed as effect on animal well-being at 3 mg/kg, po qd administered started on day 7 post implantation measured after 21 days; format: organism-based; settings: in vivo, 504 h, time 7-21 day; procedure, shortened: as §2
BaF3 [8] = experiment: Antiproliferative activity against mouse BaF3 cells expressing Tel-KDR-myc1.3 assessed as cell growth inhibition measured after 72 hrs by Alamar Blue assay; settings: BaF3, 72 h
B16-BL6 [9] = experiment: Antitumor activity against mouse B16-BL6 cells implanted in C57BL/6jNpa mouse assessed as metastatic tumor growth inhibition at 3 mg/kg, po qd administered started on day 7 post implantation measured after 21 days relative to control; format: functional; settings: time 7-21 day, read-out: TGI
Procedure, shortened: (§3)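 Female C57BL/6JNpa mice, 50000 B16/BL6 cells intradermally in both ear pinnae; primary tumor area (mm²) imaged days 7, 14, 21; randomized day 7 into groups of 5-6, oral dosing in PEG200 or PEG300 vehicle daily (or every 2 days) for 14 days; day 21 cervical lymph nodes weighed, metastasis lysates assayed for TIE-2 by ELISA; T/C ratios.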

B16-BL6 [10] = experiment: Antitumor activity against mouse B16-BL6 cells implanted in C57BL/6jNpa mouse assessed as metastatic tumor growth inhibition by measuring T/C ratio at 3 mg/kg, po qd administered started on day 7 post implantation measured after 21 days; format: functional; settings: time 7-21 day; procedure, shortened: as §3
[11] = target: Vascular endothelial growth factor receptor 1 (Homo sapiens, UniProt P17948); experiment: Inhibition of human recombinant GST-fused VEGFR1 kinase domain transphosphorylation expressed in baculovirus expression system using poly-Glu-Tyr (4:1) as substrate measured after 10 mins in presence of gamma-[33P]-ATP by scintillation counting analysis
Procedure, shortened: (§4)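 GST-fused kinase domains were expressed in baculovirus and purified on glutathione-Sepharose. 10 min at ambient temperature, stopped with EDTA. Filter binding and scintillation counting. IC50 by linear regression of percent inhibition.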

[12] = target: Vascular endothelial growth factor receptor 3 (Homo sapiens, UniProt P35916); experiment: Inhibition of human recombinant GST-fused VEGFR3 kinase domain transphosphorylation expressed in baculovirus expression system using poly-Glu-Tyr (4:1) as substrate measured after 10 mins in presence of gamma-[33P]-ATP by scintillation counting analysis; procedure, shortened: as §4
B16-BL6 [13] = experiment: Antitumor activity against mouse B16-BL6 cells implanted in C57BL/6jNpa mouse assessed as primary tumor growth inhibition at 3 mg/kg, po qd administered started on day 7 post implantation measured after 21 days relative to control; format: functional; settings: time 7-21 day, read-out: TGI; procedure, shortened: as §3
BaF3 [14] = experiment: Antiproliferative activity against mouse BaF3 cells expressing PTC3-RET assessed as cell growth inhibition measured after 72 hrs by Alamar Blue assay; settings: BaF3, 72 h
BaF3 [15] = experiment: Antiproliferative activity against mouse BaF3 cells expressing FLT3-ITD assessed as cell growth inhibition measured after 72 hrs by Alamar Blue assay; settings: BaF3, 72 h
HUVEC [16] = experiment: Antiproliferative activity against bFGF-stimulated HUVEC cells assessed as cell growth inhibition measured after 24 hrs by BrdUrd incorporation based spectrophotometric analysis; settings: Homo sapiens
[17] = Toxicity in C57BL/6jNpa mouse harbouring mouse B16-BL6 cells assessed as effect on blood platelet count at 3 mg/kg, po qd administered started on day 7 post implantation measured after 21 days; format: organism-based; settings: in vivo, 504 h, time 7-21 day; procedure, shortened: as §2
[18] = Half-life in Sprague-Dawley rat at 3 mg/kg, iv measured upto 24 hrs by HPLC/UV analysis; format: ADME, organism-based; settings: in vivo
Procedure, shortened: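 Female Sprague Dawley rats, 8 weeks old, catheterized in the jugular vein and femoral artery, recovered 96 h. IV dose 3 mg/kg in ethanol/NMP/PEG400/5 % glucose (10/10/50/30). n=2. Plasma sampled at 5, 15, 30 min and 1, 2, 4, 6, 8, 24 h.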

[19] = Dose normalized AUC(0 to infinity) in Sprague-Dawley rat at 50 mg/kg, po measured upto 24 hrs by HPLC/UV analysis; format: ADME, organism-based; settings: in vivo
Procedure, shortened: (§5)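 Female Sprague Dawley rats, 8 weeks old, catheterized. Oral suspension in 0.5 % carboxymethyl cellulose at 50 mg/kg, n=3. Bioavailability taken against 3 mg/kg iv. Plasma sampled 5 min–24 h. Cmax and AUC(0–∞) dose-normalized.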

[20] = Volume of distribution at steady state in Sprague-Dawley rat at 3 mg/kg, iv measured upto 24 hrs by HPLC/UV analysis; format: ADME, organism-based; settings: in vivo, read-out: Vdss
Procedure, shortened: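 Female Sprague Dawley rats, 8 weeks, jugular vein and femoral artery catheters, 96 h recovery. IV 3 mg/kg in ethanol/NMP/PEG400/D5W (10/10/50/30), n=2.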

[21] = Dose normalized Cmax in Sprague-Dawley rat at 50 mg/kg, po measured upto 24 hrs by HPLC/UV analysis; format: ADME, organism-based; settings: in vivo; procedure, shortened: as §5
[22] = Oral bioavailability in Sprague-Dawley rat at 50 mg/kg measured upto 24 hrs by HPLC/UV analysis; format: ADME, organism-based; settings: in vivo; procedure, shortened: as §5
[23] = Toxicity in C57BL/6jNpa mouse harbouring mouse B16-BL6 cells assessed as effect on white blood cell count at 3 mg/kg, po qd administered started on day 7 post implantation measured after 21 days; format: organism-based; settings: in vivo, 504 h, time 7-21 day; procedure, shortened: as §1

Vascular endothelial growth factor receptor 1, sequence (P17948 whole entry, the tested form may be a part): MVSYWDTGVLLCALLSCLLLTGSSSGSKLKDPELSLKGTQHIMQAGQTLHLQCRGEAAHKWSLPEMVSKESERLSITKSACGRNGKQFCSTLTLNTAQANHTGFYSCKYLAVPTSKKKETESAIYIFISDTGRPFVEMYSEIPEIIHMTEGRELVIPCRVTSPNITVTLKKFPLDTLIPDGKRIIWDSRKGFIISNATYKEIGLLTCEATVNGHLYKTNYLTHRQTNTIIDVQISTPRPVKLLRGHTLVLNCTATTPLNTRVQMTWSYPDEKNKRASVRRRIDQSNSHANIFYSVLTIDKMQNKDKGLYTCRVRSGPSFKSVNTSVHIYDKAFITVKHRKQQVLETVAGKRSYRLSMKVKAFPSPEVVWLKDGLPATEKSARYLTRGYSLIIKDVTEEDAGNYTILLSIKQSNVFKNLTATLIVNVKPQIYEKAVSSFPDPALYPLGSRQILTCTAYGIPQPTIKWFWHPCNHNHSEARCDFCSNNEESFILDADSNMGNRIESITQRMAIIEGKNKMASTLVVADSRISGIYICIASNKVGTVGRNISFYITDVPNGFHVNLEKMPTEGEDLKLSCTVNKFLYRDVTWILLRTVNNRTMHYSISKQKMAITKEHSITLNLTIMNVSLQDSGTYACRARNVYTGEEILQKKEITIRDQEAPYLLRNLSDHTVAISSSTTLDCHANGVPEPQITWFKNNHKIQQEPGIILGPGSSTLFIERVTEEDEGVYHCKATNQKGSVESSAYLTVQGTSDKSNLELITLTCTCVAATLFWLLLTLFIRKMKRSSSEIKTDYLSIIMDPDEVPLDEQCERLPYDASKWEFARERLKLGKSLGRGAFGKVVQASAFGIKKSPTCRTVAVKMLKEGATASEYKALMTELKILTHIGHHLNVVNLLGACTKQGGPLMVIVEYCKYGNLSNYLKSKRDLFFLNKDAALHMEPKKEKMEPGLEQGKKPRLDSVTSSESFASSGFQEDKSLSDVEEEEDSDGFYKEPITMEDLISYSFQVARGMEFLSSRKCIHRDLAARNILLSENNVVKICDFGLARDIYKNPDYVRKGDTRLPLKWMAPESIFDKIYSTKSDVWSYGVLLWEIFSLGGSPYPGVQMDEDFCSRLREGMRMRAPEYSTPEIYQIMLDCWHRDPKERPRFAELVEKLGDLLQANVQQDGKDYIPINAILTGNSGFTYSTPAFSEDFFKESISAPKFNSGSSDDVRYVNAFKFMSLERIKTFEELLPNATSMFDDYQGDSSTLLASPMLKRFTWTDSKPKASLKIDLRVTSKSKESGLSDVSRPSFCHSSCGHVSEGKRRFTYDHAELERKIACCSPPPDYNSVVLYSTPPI
Vascular endothelial growth factor receptor 3, sequence (P35916 whole entry, the tested form may be a part): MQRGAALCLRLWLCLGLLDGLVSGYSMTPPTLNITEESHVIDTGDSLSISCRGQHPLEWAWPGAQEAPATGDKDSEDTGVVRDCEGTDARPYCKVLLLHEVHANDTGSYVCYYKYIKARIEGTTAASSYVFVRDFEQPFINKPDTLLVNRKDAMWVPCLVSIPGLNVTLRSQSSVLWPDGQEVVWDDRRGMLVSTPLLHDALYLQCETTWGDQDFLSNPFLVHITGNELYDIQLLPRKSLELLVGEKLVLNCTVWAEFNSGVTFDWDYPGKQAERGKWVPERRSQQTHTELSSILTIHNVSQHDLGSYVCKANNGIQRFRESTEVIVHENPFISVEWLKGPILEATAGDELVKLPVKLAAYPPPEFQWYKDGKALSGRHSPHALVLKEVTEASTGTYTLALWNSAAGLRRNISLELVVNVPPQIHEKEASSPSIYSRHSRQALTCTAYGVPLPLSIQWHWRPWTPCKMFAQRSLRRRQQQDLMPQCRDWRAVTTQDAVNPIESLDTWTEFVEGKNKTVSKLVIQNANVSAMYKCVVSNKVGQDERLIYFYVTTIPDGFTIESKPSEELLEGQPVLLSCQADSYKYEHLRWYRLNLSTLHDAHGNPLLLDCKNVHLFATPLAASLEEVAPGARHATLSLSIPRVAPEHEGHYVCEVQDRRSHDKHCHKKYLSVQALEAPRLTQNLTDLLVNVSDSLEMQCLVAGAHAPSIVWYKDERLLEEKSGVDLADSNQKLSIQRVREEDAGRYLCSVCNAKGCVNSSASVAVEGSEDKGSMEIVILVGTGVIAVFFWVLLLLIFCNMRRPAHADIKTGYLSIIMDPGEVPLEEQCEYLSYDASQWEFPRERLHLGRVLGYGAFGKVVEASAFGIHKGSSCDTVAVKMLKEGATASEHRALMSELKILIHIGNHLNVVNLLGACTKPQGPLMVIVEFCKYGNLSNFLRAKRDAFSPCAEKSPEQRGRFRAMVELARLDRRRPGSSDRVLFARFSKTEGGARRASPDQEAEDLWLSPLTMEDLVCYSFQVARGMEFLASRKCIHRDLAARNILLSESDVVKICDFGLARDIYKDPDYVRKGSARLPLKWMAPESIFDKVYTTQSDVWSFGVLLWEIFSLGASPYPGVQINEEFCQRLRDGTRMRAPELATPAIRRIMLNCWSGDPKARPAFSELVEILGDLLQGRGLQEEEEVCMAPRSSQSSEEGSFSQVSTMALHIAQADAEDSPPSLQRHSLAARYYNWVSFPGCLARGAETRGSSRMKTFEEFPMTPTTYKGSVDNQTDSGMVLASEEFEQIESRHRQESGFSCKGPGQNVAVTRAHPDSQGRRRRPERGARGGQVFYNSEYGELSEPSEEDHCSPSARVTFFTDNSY

| SMILES | IC50 (BaF3 [2]) | IC50 (BaF3 [4]) | IC50 (BaF3 [8]) | IC50 [11] | IC50 [12] | IC50 (BaF3 [14]) | IC50 (BaF3 [15]) | half-life [18] | AUC/dose [19] | Vd [20] | Activity [1] | Activity [3] | Activity [5] | IC50 (HUVEC [6]) | Activity [7] | inhibition in vivo at 3 mg/kg (B16-BL6 [9]) | T/C (B16-BL6 [10]) | inhibition in vivo at 3 mg/kg (B16-BL6 [13]) | IC50 (HUVEC [16]) | Activity [17] | other results |
| --- | --- | --- | --- | --- | --- | --- | --- | --- | --- | --- | --- | --- | --- | --- | --- | --- | --- | --- | --- | --- | --- |
| O=C(Nc1cccc(C(F)(F)F)c1)c1cccc2cc(Oc3cc(CO)ncn3)ccc12 [BFH-772] | 6540 nM | > 10000 nM | 2 nM | 1700 nM | 1100 nM | 104 nM | > 10000 nM |  |  |  | Non-Toxic | Non-Toxic | Non-Toxic | < 0.01 nM | Non-Toxic | 71% | 0.17 | 54% | > 3000 nM |  |  |
| Nc1nccc(Oc2ccc3c(C(=O)Nc4cccc(C(F)(F)F)c4)cccc3c2)n1 | 8270 nM | > 10000 nM | 4 nM | 820 nM | 420 nM | 152 nM | > 10000 nM |  |  |  | Non-Toxic | Non-Toxic | Non-Toxic | 0.12 nM | Non-Toxic | 71% | 0.29 | 54% | > 3000 nM |  |  |
| Nc1cc(Oc2ccc3c(C(=O)Nc4cccc(C(F)(F)F)c4)cccc3c2)ncn1 | 2280 nM | > 10000 nM | 2 nM | 81 nM | 50 nM | 9 nM | 5650 nM | 4.1 h | 0.67 µmol·h/L | 0.9 L/kg | Non-Toxic | Non-Toxic | Non-Toxic | 1.7 nM | Non-Toxic | 71% | 0.04 | 54% | > 3000 nM | Non-Toxic | Cmax/dose [21]: 50 nM; bioavailability [22]: 5%; Activity [23]: Non-Toxic |

More lines, main results first:

| IC50 (BaF3 [2]) | IC50 (BaF3 [4]) | IC50 (BaF3 [8]) | IC50 [11] | IC50 [12] | IC50 (BaF3 [14]) | IC50 (BaF3 [15]) | half-life [18] | AUC/dose [19] | Vd [20] | SMILES | Activity [1] | Activity [3] | Activity [5] | IC50 (HUVEC [6]) | Activity [7] | inhibition in vivo at 3 mg/kg (B16-BL6 [9]) | T/C (B16-BL6 [10]) | inhibition in vivo at 3 mg/kg (B16-BL6 [13]) | IC50 (HUVEC [16]) | Activity [17] | other results |
| --- | --- | --- | --- | --- | --- | --- | --- | --- | --- | --- | --- | --- | --- | --- | --- | --- | --- | --- | --- | --- | --- |
| 8260 nM | > 10000 nM | 9 nM | 223 nM | 177 nM | 226 nM | 8200 nM | 16 h | 1.37 µmol·h/L | 3.5 L/kg | Nc1nccc(Oc2ccc3c(C(=O)Nc4ccc(F)c(C(F)(F)F)c4)cccc3c2)n1 | Non-Toxic | Non-Toxic | Non-Toxic | 0.077 nM | Non-Toxic | 71% | 0.13 | 54% | > 10 nM | Non-Toxic | Cmax/dose [21]: 70 nM; bioavailability [22]: 9%; Activity [23]: Non-Toxic |
| 2660 nM | > 10000 nM | 5 nM | 333 nM | 235 nM | 40 nM | 4780 nM | 18.3 h | 4.19 µmol·h/L | 1.5 L/kg | Nc1cc(Oc2ccc3c(C(=O)Nc4ccc(F)c(C(F)(F)F)c4)cccc3c2)ncn1 | Non-Toxic | Non-Toxic | Non-Toxic | 0.003 nM | Non-Toxic | 71% | 0.04 | 54% | 206 nM | Non-Toxic | Cmax/dose [21]: 80 nM; bioavailability [22]: 9%; Activity [23]: Non-Toxic |
